Measured values taken from ChEMBL document CHEMBL4321805, “A Conformational Restriction Strategy for the Identification of a Highly Selective Pyrimido-pyrrolo-oxazine mTOR Inhibitor” (J Med Chem, 2019).

What was measured:
[1] = biological target: Serine/threonine-protein kinase mTOR (Homo sapiens, UniProt P42345); test: Inhibition of alexa fluor 647-labeled kinase tracer 314 binding to recombinant human N-terminal GST-fused mTOR (1360 to 2549 residues) expressed in baculovirus expression system by TR-FRET assay
Summary of the method: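 LanthaScreen TR-FRET tracer displacement. GST-fused truncated mTOR (aa 1360–2549) detected with Eu-anti-GST antibody (2 nM). […] Buffer: 50 mM HEPES, 5 mM MgCl2, 1 mM EGTA, 0.01% Pluronic F-127. Ki derived from displacement.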

mTORC2 = mTORC2 (Homo sapiens, UniProt P42345); test: Inhibition of mTORC2 in human A2058 cells assessed as reduction in PKB phosphorylation at S473 residues incubated for 1 hr by Western blot analysis; assay type: cell-based
Summary of the method: (§1)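 In-cell Western assay. A2058 cells (2 × 10^4/well) grown 24 h at 37 °C, 5% CO2, then exposed 1 h to inhibitor or DMSO. Cells fixed in 4% PFA, blocked, and stained for the phospho-protein with α-tubulin as internal standard; infrared fluorescence read-out. Signals normalized to tubulin and to DMSO controls to derive IC50.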

mTORC1 = mTORC1 (Homo sapiens, UniProt P42345); test: Inhibition of mTORC1 in human A2058 cells assessed as reduction in ribosomal protein S6 phosphorylation at Ser235/236 residues incubated for 1 hr by Western blot analysis; assay type: cell-based; summary of the method: as §1
[2] = biological target: PI3-kinase p110-alpha/p85-alpha (Homo sapiens, UniProt P42336); test: Inhibition of alexa fluor 647-labeled kinase tracer 314 binding to recombinant human full-length N-terminal His6-tagged p110alpha/p85alpha expressed in baculovirus expression system by TR-FRET assay
Sequence of PI3-kinase p110-alpha/p85-alpha (P27986 whole entry, the tested form may be a part): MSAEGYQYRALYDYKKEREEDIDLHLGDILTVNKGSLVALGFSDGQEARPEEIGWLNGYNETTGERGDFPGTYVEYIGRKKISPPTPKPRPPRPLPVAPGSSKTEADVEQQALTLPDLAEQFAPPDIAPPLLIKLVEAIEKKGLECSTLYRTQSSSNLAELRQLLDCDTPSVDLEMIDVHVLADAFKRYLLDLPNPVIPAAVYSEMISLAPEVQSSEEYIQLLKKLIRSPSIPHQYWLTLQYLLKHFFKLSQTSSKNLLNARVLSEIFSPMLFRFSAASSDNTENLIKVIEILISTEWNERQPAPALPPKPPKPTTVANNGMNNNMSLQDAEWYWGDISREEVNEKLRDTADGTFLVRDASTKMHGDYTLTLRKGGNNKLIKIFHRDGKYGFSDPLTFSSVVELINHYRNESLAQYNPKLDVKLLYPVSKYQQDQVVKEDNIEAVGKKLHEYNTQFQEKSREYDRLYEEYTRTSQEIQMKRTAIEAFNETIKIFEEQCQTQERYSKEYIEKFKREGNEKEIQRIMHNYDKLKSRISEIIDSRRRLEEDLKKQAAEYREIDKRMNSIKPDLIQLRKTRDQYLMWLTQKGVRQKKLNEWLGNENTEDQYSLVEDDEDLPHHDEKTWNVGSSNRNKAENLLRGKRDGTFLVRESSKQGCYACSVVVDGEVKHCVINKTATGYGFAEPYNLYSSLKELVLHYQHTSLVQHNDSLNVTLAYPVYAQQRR
Sequence of PI3-kinase p110-alpha/p85-alpha (P42336 whole entry, the tested form may be a part): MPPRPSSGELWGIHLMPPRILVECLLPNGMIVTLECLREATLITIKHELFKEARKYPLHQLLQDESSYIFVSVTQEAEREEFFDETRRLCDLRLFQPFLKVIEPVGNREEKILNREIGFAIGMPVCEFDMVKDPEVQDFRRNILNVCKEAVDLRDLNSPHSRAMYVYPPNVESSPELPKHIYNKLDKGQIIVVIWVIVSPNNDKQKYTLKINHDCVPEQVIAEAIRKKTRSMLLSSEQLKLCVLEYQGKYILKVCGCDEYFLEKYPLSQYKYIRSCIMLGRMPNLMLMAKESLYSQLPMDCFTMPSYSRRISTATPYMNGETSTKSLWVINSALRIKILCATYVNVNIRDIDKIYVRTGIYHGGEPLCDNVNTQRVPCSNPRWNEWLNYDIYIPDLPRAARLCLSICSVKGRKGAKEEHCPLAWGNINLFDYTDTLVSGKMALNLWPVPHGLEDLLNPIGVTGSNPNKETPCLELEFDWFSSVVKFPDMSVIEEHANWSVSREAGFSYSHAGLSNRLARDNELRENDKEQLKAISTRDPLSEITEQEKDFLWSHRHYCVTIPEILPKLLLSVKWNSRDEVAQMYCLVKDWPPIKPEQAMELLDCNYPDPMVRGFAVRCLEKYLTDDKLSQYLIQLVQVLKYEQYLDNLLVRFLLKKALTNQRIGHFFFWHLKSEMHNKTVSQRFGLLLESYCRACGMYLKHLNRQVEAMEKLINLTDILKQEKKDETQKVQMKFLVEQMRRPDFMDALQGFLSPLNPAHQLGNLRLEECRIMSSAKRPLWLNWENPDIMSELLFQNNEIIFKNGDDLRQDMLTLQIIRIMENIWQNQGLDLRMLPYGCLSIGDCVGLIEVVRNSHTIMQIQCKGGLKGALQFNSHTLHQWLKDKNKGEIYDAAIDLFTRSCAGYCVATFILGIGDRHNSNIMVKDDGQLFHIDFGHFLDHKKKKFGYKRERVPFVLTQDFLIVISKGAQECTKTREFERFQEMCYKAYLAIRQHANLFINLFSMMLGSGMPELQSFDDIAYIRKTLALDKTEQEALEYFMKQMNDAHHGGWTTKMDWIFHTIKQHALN

Homo sapiens [3] = organism: Homo sapiens; test: Selectivity ratio of Ki for inhibition of alexa fluor 647-labeled kinase tracer 314 binding to recombinant human full-length N-terminal His6-tagged p110alpha/p85alpha expressed in baculovirus expression system to Ki for inhibition of alexa fluor 647-labeled kinase tracer 314 binding to recombinant human N-terminal GST-fused mTOR (1360 to 2549 residues) expressed in baculovirus expression system
Summary of the method: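 Ratio of Ki values from the TR-FRET tracer 314 displacement assays. p110α: His6-tagged enzyme, biotin anti-His antibody and Eu-streptavidin (2 nM each), tracer at 20 nM, buffer 50 mM HEPES pH 7.5, 10 mM MgCl2, 1 mM EGTA, 0.01% Brij-35. mTOR: GST-mTOR 1360–2549, Eu-anti-GST, tracer 10 nM, HEPES/5 mM MgCl2/EGTA/Pluronic buffer.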

Cytochrome P450 1A1 = biological target: T1, Cytochrome P450 1A1 (Homo sapiens, UniProt P04798); test: Drug level treated with 5-((R)-4-((R)-3-Methylmorpholino)-5a,6,8,9-tetrahydro-5H-pyrimido[5',4':4,5]pyrrolo[2,1-c][1,4]oxazin-2-yl)pyrimidin-2-amine assessed as recombinant human CYP1A1-mediated compound formation incubated for 60 mins by LC/MS analysis; assay type: ADME; conditions: recombinant enzyme, 1 h
T1 sequence (P04798 whole entry): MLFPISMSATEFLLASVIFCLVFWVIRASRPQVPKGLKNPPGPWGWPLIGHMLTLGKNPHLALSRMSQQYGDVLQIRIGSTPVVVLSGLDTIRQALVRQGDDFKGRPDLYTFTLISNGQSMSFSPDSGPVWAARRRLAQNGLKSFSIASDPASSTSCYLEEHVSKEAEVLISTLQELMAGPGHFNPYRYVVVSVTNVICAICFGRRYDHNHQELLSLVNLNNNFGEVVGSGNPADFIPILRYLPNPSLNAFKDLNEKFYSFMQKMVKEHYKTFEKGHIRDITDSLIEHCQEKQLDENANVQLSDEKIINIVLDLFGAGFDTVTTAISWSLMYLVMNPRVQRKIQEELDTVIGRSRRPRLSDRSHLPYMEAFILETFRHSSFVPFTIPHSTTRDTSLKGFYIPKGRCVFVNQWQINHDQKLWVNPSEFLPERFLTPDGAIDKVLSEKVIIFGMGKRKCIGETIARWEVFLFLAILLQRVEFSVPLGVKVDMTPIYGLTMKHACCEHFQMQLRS
Summary of the method: (§2)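 Human recombinant CYP1A1 or CYP1A2 Supersomes (25 pmol/mL) incubated with compound at 1 μM (0.25% DMSO) plus NADP+-regenerating cofactors at 37 °C for 60 min. Reaction stopped with ACN containing internal standard. Parent and metabolites expressed as percentage of total peak areas.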

Cytochrome P450 1A2 = biological target: T2, Cytochrome P450 1A2 (Homo sapiens, UniProt P05177); test: Drug level treated with 5-((R)-4-((R)-3-Methylmorpholino)-5a,6,8,9-tetrahydro-5H-pyrimido[5',4':4,5]pyrrolo[2,1-c][1,4]oxazin-2-yl)pyrimidin-2-amine assessed as recombinant human CYP1A2-mediated compound formation incubated for 60 mins by LC/MS analysis; assay type: ADME; conditions: recombinant enzyme, 1 h; summary of the method: as §2
T2 sequence (P05177 whole entry): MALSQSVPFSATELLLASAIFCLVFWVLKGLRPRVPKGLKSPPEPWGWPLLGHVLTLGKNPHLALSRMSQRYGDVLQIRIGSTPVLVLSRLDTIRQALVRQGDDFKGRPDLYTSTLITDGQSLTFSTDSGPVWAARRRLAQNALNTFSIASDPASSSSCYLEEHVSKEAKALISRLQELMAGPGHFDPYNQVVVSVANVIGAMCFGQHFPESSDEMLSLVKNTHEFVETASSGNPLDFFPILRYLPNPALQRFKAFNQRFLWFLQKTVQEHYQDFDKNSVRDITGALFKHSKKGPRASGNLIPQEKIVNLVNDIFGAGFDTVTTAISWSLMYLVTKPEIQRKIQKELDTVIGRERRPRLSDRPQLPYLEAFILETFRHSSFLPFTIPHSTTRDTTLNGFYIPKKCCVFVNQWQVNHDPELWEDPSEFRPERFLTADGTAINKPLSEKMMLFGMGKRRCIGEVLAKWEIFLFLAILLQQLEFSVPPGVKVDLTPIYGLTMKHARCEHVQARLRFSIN

Homo sapiens [4] = organism: Homo sapiens; test: Selectivity ratio of Kd for binding affinity to human wild-type partial length PI3Kalpha (R108 to N1068 residues) expressed in mammalian expression system to Kd for binding affinity to wild-type human partial length mTOR (L1382 to W2549 residues) expressed in mammalian expression system
Summary of the method: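 Ratio of Kd values from the DNA-tagged kinase competition binding assay (qPCR read-out, 11-point 3-fold dilution from 30 μM, Hill fit with slope −1, duplicates): PI3Kα Kd divided by mTOR Kd.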

Row | SMILES | Ki [1] | IC50 (mTORC2) | IC50 (mTORC1) | Ki [2] | Ratio Ki (Homo sapiens [3]) | Drug metabolism (Cytochrome P450 1A1) | Drug metabolism (Cytochrome P450 1A2) | Selectivity ratio (Homo sapiens [4])
1 | CC1(C)COCCN1c1nc(-c2ccc(N)nc2)nc2c1C[C@H]1COCCN21 | 0.121 µM | 1.33 µM | 0.991 µM | 7.19 µM | 59 |  |  | 
2 | CC(C=O)N(CCO)c1nc(-c2cnc(N)nc2)nc2c1C[C@@H]1COCCN21 (stereo not given in full) |  |  |  |  |  | Metabolite_Detected | Metabolite_Detected | 
3 | COC(OC)c1nc(N)ncc1-c1nc2c(c(N3CCOC[C@H]3C)n1)C[C@@H]1COCCN21 | 0.034 µM | 0.534 µM | 0.377 µM | 0.066 µM | 2 |  |  | 
4 | C[C@H]1COCCN1c1nc(-c2ccc(N)nc2)nc2c1C[C@H]1COCCN21 | 0.104 µM | 0.416 µM | 0.432 µM | 0.098 µM | 0.9 |  |  | 
5 | Cc1cc(N)ncc1-c1nc2c(c(N3CCOC[C@H]3C)n1)C[C@@H]1COCCN21 | 0.085 µM | 1.54 µM | 0.826 µM | 2.76 µM | 33 |  |  | 
6 | Nc1cc(C(F)(F)F)c(-c2nc(N3CCCCC3)c3c(n2)N2CCOC[C@@H]2C3)cn1 |  | 21.9 µM | 43.3 µM | 2.83 µM |  |  |  | 
7 | COc1cc(N)ncc1-c1nc2c(c(N3CCOC[C@H]3C)n1)C[C@@H]1COCCN21 | 0.208 µM | 3.76 µM | 2.52 µM | 16 µM | 77 |  |  | 
8 | Nc1ccc(-c2nc(N3CCOCC3)nc3c2C[C@@H]2COCCN32)cn1 | 1.28 µM | 1.56 µM | 1.86 µM | 0.541 µM | 0.4 |  |  | 
9 | Nc1cc(C(F)F)c(-c2nc(N3C4CCC3COC4)nc(N3C4CCC3COC4)n2)cn1 |  | 0.19 µM | 0.0852 µM |  | 389 |  |  | > 3700
10 | Nc1ccc(-c2nc(N3CCOCC3)nc3c2C[C@H]2COCCN32)cn1 | 0.812 µM | 1.87 µM | 1.79 µM | 0.867 µM | 1.1 |  |  | 
11 | CC(C=O)N(CCO)c1nc(-c2cnc(N)nc2)nc2c1C[C@@H]1COC=CN21 (stereo not given in full) |  |  |  |  |  | Metabolite_Detected |  | 
12 | Cc1cc(-c2nc3c(c(N4CCOC[C@H]4C)n2)C[C@@H]2COCCN32)cnc1N | 0.056 µM | 0.488 µM | 0.289 µM | 9.63 µM | 172 |  |  | 
13 | Nc1cc(C(F)(F)F)c(-c2nc(N3CCCCC3)c3c(n2)N2CCOC[C@H]2C3)cn1 |  | 2.08 µM | 2.65 µM | 0.138 µM |  |  |  | 
14 | COC(OC)c1cc(N)ncc1-c1nc2c(c(N3CCOC[C@H]3C)n1)C[C@@H]1COCCN21 | 0.3 µM | 6.52 µM | 2.42 µM | 1.12 µM | 3.7 |  |  | 

More lines, main results first:

Row | Ki [1] | IC50 (mTORC2) | IC50 (mTORC1) | Ki [2] | Ratio Ki (Homo sapiens [3]) | Drug metabolism (Cytochrome P450 1A1) | Drug metabolism (Cytochrome P450 1A2) | SMILES | Selectivity ratio (Homo sapiens [4])
15 | 0.06 µM | 0.389 µM | 0.354 µM | 3.23 µM | 54 |  |  | Nc1ccc(-c2nc(N3C4CCC3COC4)c3c(n2)N2CCOC[C@@H]2C3)cn1 | 
16 | 0.024 µM | 0.116 to 0.118 µM | 0.096 µM | 0.432 µM | 18 to 18.3 |  |  | Nc1ccc(-c2nc(N3CCOCC3)c3c(n2)N2CCOC[C@H]2C3)cn1 | 
17 |  | 0.355 µM | 0.524 µM | 0.056 µM |  |  |  | Nc1cc(C(F)(F)F)c(-c2nc(N3CCOCC3)c3c(n2)N2CCOC[C@H]2C3)cn1 | 
18 | 0.031 µM | 0.152 µM | 0.132 µM | 1.11 µM | 36 |  |  | Nc1ccc(-c2nc(N3C4CCC3COC4)c3c(n2)N2CCOC[C@H]2C3)cn1 | 
19 | 0.096 µM | 0.403 µM | 0.245 µM | 1.22 µM | 13 |  |  | Nc1ccc(-c2nc(N3CC4CCC(C3)O4)c3c(n2)N2CCOC[C@@H]2C3)cn1 | 
20 |  | 0.407 µM | 0.938 µM | 0.022 µM |  |  |  | Nc1cc(C(F)(F)F)c(-c2nc(N3CCOCC3)c3c(n2)N2CCCC[C@H]2C3)cn1 | 
21 | 0.0091 µM | 0.194 µM | 0.149 µM | 0.386 µM | 43 |  |  | C[C@H]1COCCN1c1nc(-c2ccc(N)nc2)nc2c1C[C@@H]1COCCN21 | 
22 |  | 0.321 µM | 1.24 µM | 0.048 µM |  |  |  | Nc1cc(C(F)(F)F)c(-c2nc(N3CCOCC3)c3c(n2)N2CCCC[C@@H]2C3)cn1 | 
23 | 0.069 µM | 0.194 µM | 0.164 µM | 0.076 µM | 1.1 |  |  | Nc1ccc(-c2nc(N3CCOCC3)c3c(n2)N2CCOC[C@@H]2C3)cn1 | 
24 | 0.027 µM | 0.207 µM | 0.16 µM | 1.41 µM | 53 |  |  | Nc1ccc(-c2nc(N3CC4CCC(C3)O4)c3c(n2)N2CCOC[C@H]2C3)cn1 | 
25 |  | 0.353 µM | 0.751 µM | 0.021 µM |  |  |  | Nc1cc(C(F)(F)F)c(-c2nc(N3CCOCC3)c3c(n2)N2CCOC[C@@H]2C3)cn1 | 
26 | 0.031 µM | 0.363 µM | 0.23 µM | 0.923 µM | 30 |  |  | C[C@@H]1COCCN1c1nc(-c2ccc(N)nc2)nc2c1C[C@H]1COCCN21 | 
27 | 0.024 µM | 0.409 µM | 0.136 µM | 0.376 µM | 16 |  |  | CC1(C)COCCN1c1nc(-c2ccc(N)nc2)nc2c1C[C@@H]1COCCN21 | 
